Bioassay records from PubChem.
Compounds with a hit are over-represented: about 3.9% of the library has one in this group of screens.
tim10-1 inh = growth inhibitors of tim10-1 mutant yeast; S. cerevisiae tim10-1 ts strain growth, BacTiter-Glo, 24 h; inhibition, % at 20 µM; hit rate 2.2% among 330,000;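 active = inhibition of at least 40%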;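 note: mutant grown at 25 °C; 0% = DMSO wells with yeast and 100% = wells holding no yeast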
TIM10 inh = TIM10 yeast growth inhibition; S. cerevisiae TIM10 strain growth, BacTiter-Glo luminescence, 24 h; inhibition, % at 10 µM; hit rate 1.4% among 330,000; AID 463195;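 active = inhibition of 40% or more at the single tested concentration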;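 note: wild-type TIM10 isogenic control strain grown at permissive 25 °C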
tim23-1 inh = inhibits growth of tim23-1 mutant yeast; S. cerevisiae tim23-1 growth, BacTiter-Glo luminescence, 24 h; inhibition, % at 20 µM; hit rate 1.3% among 330,000; AID 463212;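 active = growth inhibition of the mutant yeast at or above 50%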;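 note: temperature-sensitive mutant grown at 25 °C; plate controls were DMSO-treated mutant yeast for no effect and medium wells lacking yeast for full effect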
CHOP UPR activ = apoptotic UPR (CHOP) activation; CHO-CHOP luciferase reporter, luminescence; percent of tunicamycin response over DMSO baseline; activation, % at 10 µM; hit rate 0.34% among 330,000; AID 449763;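 active = at 10 µM dose, activation of 40% or more, normalized to positive control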;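 note: 100% = tunicamycin at 10 µg/mL and 0% = DMSO alone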
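System: CHO CHOP reporter cells. Amount: 500 cells per well. Buffer or medium: F12 medium, 10% FBS. Compound dosing: one dose, 10 µM in 0.5% DMSO. Incubation: 6 h compound exposure at 37 °C after overnight seeding. Technique: Steady-Glo luciferase luminescence. Benchmarks: tunicamycin and DMSO controls.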
XBP1 UPR activ = activators of adaptive arm of unfolded protein response (XBP1). activation, % at 20 µM. CHO-XBP1 luciferase reporter, IRE1-XBP1 UPR activation, luminescence; percent of tunicamycin response, DMSO as zero. hit rate 0.33% among 330,000;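 active = versus positive control, 20 µM dose yields 30% or more activation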;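 note: 100% = tunicamycin at 10 µg/mL and 0% = DMSO only wells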
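Material: CHO-XBP1 cells stably carrying IRE1-XBP1-driven luciferase reporter / Amount: 1000 cells per well / Compound: 20 µM, 1% DMSO / Times: 6 h treatment, 37 °C / Detection: luciferase luminescence / Measure: % activation of reporter signal versus tunicamycin and DMSO controls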
XBP1 UPR conf = adaptive UPR (XBP1) activation, confirmed. shares compounds with XBP1 UPR activ. CHO-XBP1 IRE1-XBP1 luciferase reporter, luminescence. activation, % at 20 µM. hit rate 63% among 1,000;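 active = reporter signal at least 30% of the positive control's activation in two or more of four replicate wells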;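 note: plate controls were DMSO negative control for no effect and tunicamycin 10 µg/mL positive control for full effect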
* marks the source's active call; other numbers are inactive results; x = no result shown.

SMILES | tim10-1 inh | TIM10 inh | tim23-1 inh | CHOP UPR activ | XBP1 UPR activ | XBP1 UPR conf
Clc1ccc(Nc2cc(-c3ccccc3)nc3ncnn23)cc1 | 17.6 | 8.6 | -1.2 | -0.6 | 1.6 | x
COc1cc(C(=O)Nc2cc(S(C)(=O)=O)ccc2Cl)ccc1OCC(=O)N1CCOCC1 | 2.7 | -2.1 | 0.5 | 2.9 | -3.2 | x
C=CCn1c(SCc2nc3ccccc3c(=O)[nH]2)nc2sc3c(c2c1=O)CCCC3 | 11.6 | 16.7 | 0.5 | 0.1 | 131.5* | -1.3
CN(C(=O)c1cccc(NC(=O)Cc2cccc([N+](=O)[O-])c2)c1)C1CC1 | 9.9 | 4.1 | 14.5 | -0.7 | -0.6 | x
COc1ccc(Cc2nnc(N/N=C/c3ccc(N(C)C)cc3)[nH]c2=O)cc1OC | 1.8 | -11.6 | -13.8 | 12.6 | 31.5* | 50.8*
CC(C)c1ccc(C2C3=C(COC3=O)Nc3cc4c(cc32)OCO4)cc1 (configuration not stated) | 10.8 | -15.0 | -3.5 | 3.7 | 42.6* | 93.4*
COc1ccccc1/C=N\NC(=O)c1ccc(COc2ccc(C)c(C)c2)o1 | 5.8 | 0.3 | 6.8 | 2.4 | 41.1* | 0.2
CN(C)CCCN(C(=O)c1ccc(S(=O)(=O)N(C)C2CCCCC2)cc1)c1nc2ccc(F)cc2s1 | 37.2 | 6.7 | 21.8 | 1.5 | 2.2 | x
CC(C)=CCc1c2c(c3occ(-c4ccc(O)cc4)c(=O)c3c1O)C=CC(C)(C)O2 | 25.7 | 14.3 | 23.6 | 4.9 | 55.7* | 49.5*
CCCN(CC(=O)Nc1ccccc1C)C(=O)c1ccc(COc2ccccc2)cc1 | 12.6 | -7.0 | 17.4 | -0.6 | -6.0 | x
Cc1c(O)ccc(/C=N/Nc2nc(-c3cccnc3)nc3ccccc23)c1O | 18.1 | 13.9 | 10.2 | 8.5 | 36.1* | 28.3
Cc1ccccc1OCC(O)CNC1CCC(NCC(O)COc2ccccc2C)CC1 (configuration not stated) | -184.0 | -221.4 | -145.2 | 56.4* | 43.1* | 11.4
COc1cc(/C=N/NC(=O)c2sc3nc(C)cc(C)c3c2N)ccc1O | 12.1 | 8.1 | 3.2 | 1.0 | 46.5* | 16.4
O=C(CSc1nnc(-c2cccs2)n1-c1ccccc1)c1ccc2c(c1)OCCO2 | -1.7 | -18.7 | -15.9 | 15.0 | 61.1* | 22.0
COc1ccc(-c2nc(-c3ccc(NC(=O)c4ccc(Br)o4)cc3)no2)cc1OC | -2.5 | -3.8 | 2.0 | 29.9 | 34.6* | 15.6
Cc1ccc(S(=O)(=O)NC(C(=O)N2CCN(S(=O)(=O)c3cccc(F)c3)CC2)C(C)C)cc1 (configuration not stated) | 8.5 | 9.4 | 10.9 | -1.0 | 3.5 | x
Nc1ccc(C(=O)N2CCN(S(=O)(=O)c3ccc(Cl)s3)CC2)cc1[N+](=O)[O-] | 18.5 | 8.5 | 23.9 | -1.3 | 0.4 | x
COc1ccc(NC(=O)COC(=O)CCCOc2ccc(Cl)cc2Cl)cc1 | 20.6 | 9.0 | 22.5 | 0.7 | 75.2* | -0.9
CC(Oc1ccccc1Cl)C(=O)Nc1ccccc1C(=O)N1CCOCC1 (configuration not stated) | 17.1 | 12.5 | 17.6 | -2.3 | 32.5* | -0.1
CCCNC(=O)c1c(N)n(-c2ccc3c(c2)OCO3)c2nc3ccccc3nc12 | 3.3 | -7.8 | -19.7 | 20.4 | 43.8* | 29.2*
Cc1ccc(NC(=O)CSc2nc3ccccc3c3nc4ccccc4n23)cc1 | 24.8 | 9.5 | 15.1 | 38.8 | 92.5* | 200.3*
CC1CN(C(=O)COC(=O)Cc2c(F)cccc2Cl)CC(C)O1 (configuration not stated) | 5.3 | 7.6 | -4.6 | -1.9 | -0.3 | x
Cc1nn(-c2ccc(N3CCCCC3)nn2)c(C)c1CCC(=O)Nc1ccc(F)c(F)c1 | 33.2 | -0.9 | 19.6 | 7.0 | -3.4 | x
C[C@H](CO)N1C[C@H](C)[C@@H](CN(C)S(=O)(=O)c2cccs2)Oc2c(NS(=O)(=O)c3cn(C)cn3)cccc2C1=O | 3.5 | -4.1 | -7.5 | -1.5 | -1.7 | x
COc1ccccc1N1CCN(C(=O)c2oc3ccc(Br)cc3c2C)CC1 | 16.4 | 27.7 | 28.0 | -1.2 | -0.1 | x
COc1cc(N(C(=O)Cc2cccs2)C(C(=O)NC2CCCCC2)c2ccc(C)cc2)ccc1-n1cnnn1 (configuration not stated) | 5.2 | 13.3 | -7.3 | -0.6 | 35.1* | 37.5*
CCCOc1ccc(C(=O)Nc2ccc(S(=O)(=O)NC3=NCCCCC3)cc2)cc1 | 18.4 | -5.0 | 21.2 | -0.8 | -2.2 | x
